TCR-CD3 inh: human TCR-CD3 binding inhibition. hit rate 0.37% among 360,000. AID 651800. inhibition, % at 9.4 µM. TAMRA-labeled TCR probe fluorescence, biochemical;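 note: recombinant mutant TCR 2C K166C tagged with TAMRA read by polarization; 0% = receptor in buffer alone and 100% = receptor with positive control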
PRMT1 inh: inhibitors of human PRMT1 | inhibition, % at 2.79 µM | hit rate 1.3% among 370,000 | recombinant PRMT1, activity-based probe fluorescence polarization;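 active = inhibition above about 21% made by adding two undisclosed values, limit read from the data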
Target sequence (Q99873 whole entry, looked up): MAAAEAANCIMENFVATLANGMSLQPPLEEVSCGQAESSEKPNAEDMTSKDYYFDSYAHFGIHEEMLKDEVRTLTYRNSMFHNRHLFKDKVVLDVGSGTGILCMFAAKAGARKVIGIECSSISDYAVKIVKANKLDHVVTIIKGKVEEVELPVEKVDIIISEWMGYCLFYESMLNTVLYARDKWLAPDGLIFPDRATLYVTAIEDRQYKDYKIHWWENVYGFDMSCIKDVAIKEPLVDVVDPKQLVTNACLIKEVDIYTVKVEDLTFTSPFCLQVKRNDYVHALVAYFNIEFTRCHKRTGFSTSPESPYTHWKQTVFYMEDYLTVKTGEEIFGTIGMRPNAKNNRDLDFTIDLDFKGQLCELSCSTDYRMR
ABHD4 inh: ABHD4 (mouse) inhibition, primary FP screen | Q8VD66 | purified mABHD4, FP-Rh probe fluorescence polarization | inhibition, % at 8.92 µM | hit rate 0.54% among 370,000 | AID 720543;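 active = inhibition exceeding the mean over every tested compound plus 3 SD, cut at about 30% in these data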;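 note: 0% = plate median of compound wells and 100% = S159A mutant with DMSO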
Target sequence (Q8VD66 whole entry, looked up): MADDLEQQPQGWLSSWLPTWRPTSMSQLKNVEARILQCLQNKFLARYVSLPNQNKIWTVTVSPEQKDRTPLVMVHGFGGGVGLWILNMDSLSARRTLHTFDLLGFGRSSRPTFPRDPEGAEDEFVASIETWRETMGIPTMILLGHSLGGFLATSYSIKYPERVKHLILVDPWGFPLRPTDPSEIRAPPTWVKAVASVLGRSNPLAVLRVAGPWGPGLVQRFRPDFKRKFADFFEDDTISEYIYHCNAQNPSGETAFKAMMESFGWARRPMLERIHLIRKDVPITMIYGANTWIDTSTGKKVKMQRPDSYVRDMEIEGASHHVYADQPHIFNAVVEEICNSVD
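Assay system: mABHD4 protein; medium: HEPES pH 7.0, NaCl, Pluronic buffer; dosing: 8.92 µM, single dose; schedule: 45 min + 60 min at 25 °C; signal: FP readout, ex 525 nm / em 598 nm; read-out: normalized percent inhibition of probe labeling; repeats: single replicate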
HTRA1 inh: blocks human HTRA1 serine peptidase | Q92743 | recombinant HTRA1, FP-rhodamine activity-based probe, fluorescence polarization | inhibition, % at 5.96 µM | hit rate 0.5% among 340,000; in the data active = inhibition above about 36%;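 note: 0% = enzyme with DMSO and 100% = wells lacking enzyme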
SIAE primary: blocks human sialic acid acetylesterase | hit rate 0.69% among 370,000 | Q9HAT2 | SIAE FP-Rh probe binding, fluorescence polarization | inhibition, % at 9.66 µM | AID 1053197;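 active = inhibition above a cutoff: mean of compounds within the control limits plus 3 SD of those, cut at about 17% in these data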;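 note: 0% = plate median of compound wells and 100% = probe without SIAE protein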
HTRA1 inh conf: confirmation of human HTRA1 inhibitors; hit rate 66% among 1,600; inhibition, % at 5.96 µM; AID 540248; recombinant HTRA1, FP-rhodamine activity-based probe, fluorescence polarization; shares compounds with HTRA1 inh;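 active = mean inhibition over three repeats above a set limit taken from the earlier primary screen, cut at about 37% in these data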;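 note: 0% = HTRA1 with DMSO and 100% = wells lacking HTRA1; inhibitors block probe binding so polarization drops and inhibition rises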
BSA TAMRA ctr: counter-screen for TCR-CD3 interaction inhibitors: BSA probe. hit rate 10% among 1,200. TAMRA-labeled BSA probe fluorescence counterscreen. shares compounds with TCR-CD3 inh. AID 652035. inhibition, % at 9.4 µM; in the data active = inhibition above about 23%;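 note: 0% = buffer low control and 100% = reference high control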
TCR-CD3 inh conf: TCR-CD3 interaction inhibition, confirmation | shares compounds with TCR-CD3 inh | TAMRA-labeled TCR probe fluorescence binding assay | inhibition, % at 9.4 µM | hit rate 48% among 1,200
PRMT1 inh conf: PRMT1 (human) inhibition, FP confirmation | shares compounds with PRMT1 inh | recombinant His-PRMT1, activity-based probe fluorescence polarization | inhibition, % at 2.79 µM | hit rate 42% among 3,300;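 active = mean inhibition across replicates above the hit cutoff derived for the earlier primary screen, cut at about 22% in these data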
ABHD4 confirm: confirmation of mouse ABHD4 inhibitors | AID 720658 | shares compounds with ABHD4 inh | hit rate 55% among 1,800 | inhibition, % at 8.92 µM | purified mABHD4, FP-Rh probe fluorescence polarization;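 active = mean inhibition across replicates above the hit cutoff set in the primary screen, cut at about 30% in these data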;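 note: 0% = wild-type ABHD4 with DMSO and 100% = catalytically dead S159A mutant with DMSO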
SIAE confirm: human SIAE inhibition, confirmation | shares compounds with SIAE primary | SIAE FP-Rh activity-based probe, fluorescence polarization | inhibition, % at 9.66 µM | hit rate 13% among 2,300 | AID 1117263;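 active = mean inhibition of the replicates above the hit cutoff set in the primary screen, cut at about 17% in these data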;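 note: 0% = SIAE with DMSO and probe and 100% = probe without SIAE; inhibitors lower polarization as more probe stays unbound to SIAE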
* marks the source's active call; other numbers are inactive results. Compounds with a hit are over-represented: about 2.6% of the library has one in this group of screens. Cut-off read from the data, not from the text of the source, unless noted: active = inhibition above about 19%; inactive = the rest.

Screening O=C1N=C(N2CCCCC2)SC1=C1CCCCC1 returned TCR-CD3 inh -0.1, PRMT1 inh 7.9, ABHD4 inh 9.2, HTRA1 inh 3.7 and SIAE primary -0.7.
`O=[N+]([O-])c1ccc(N/N=C/c2ccc(O)c(O)c2O)c(S(=O)(=O)N2CCOCC2)c1` gave TCR-CD3 inh 11.3, PRMT1 inh 34.6*, ABHD4 inh 36.7*, HTRA1 inh 73.9*, SIAE primary 27.5*, HTRA1 inh conf 74.4*, PRMT1 inh conf 55.9*, ABHD4 confirm 58.1* and SIAE confirm -3.1.
`CCN=C1NC(c2cccc(F)c2)C(C(=O)OC)=C(C)N1Cc1ccccc1C(F)(F)F` (stereo unspecified) gave TCR-CD3 inh -7.9, PRMT1 inh 0.3, ABHD4 inh 7.0 and SIAE primary 5.5.
For O=C(Nc1ccc2ccccc2c1)c1ccccc1[N+](=O)[O-] the results were TCR-CD3 inh 2.3, PRMT1 inh -3.6, ABHD4 inh 1.3, HTRA1 inh -24.9 and SIAE primary 1.0.
For O=C(N/N=C\c1c(O)ccc2ccccc12)c1cncc(Br)c1 the results were TCR-CD3 inh 1.4, PRMT1 inh -4.2, ABHD4 inh 34.2*, HTRA1 inh 52.8*, SIAE primary 30.9*, HTRA1 inh conf 49.9*, ABHD4 confirm 25.2 and SIAE confirm 5.6.
`O=C1c2ccccc2-c2onc3ccc(N4CCCC4)c1c23` gave TCR-CD3 inh 110.8*, PRMT1 inh 89.5*, ABHD4 inh 99.4*, HTRA1 inh 91.4*, SIAE primary 76.3*, HTRA1 inh conf 27.3, BSA TAMRA ctr 186.0*, TCR-CD3 inh conf 144.8*, PRMT1 inh conf 74.0*, ABHD4 confirm 70.1* and SIAE confirm 56.4*.
CCn1c(SCC(=O)c2ccc(O)c(O)c2)nnc1-c1ccccc1OC was read as TCR-CD3 inh 28.8*, PRMT1 inh 6.7, ABHD4 inh 24.9, HTRA1 inh 37.7*, SIAE primary 5.0, HTRA1 inh conf 44.0*, BSA TAMRA ctr -0.8 and TCR-CD3 inh conf 31.4*.
For Oc1ccc(C2CNCCc3c2cc(O)c(O)c3Cl)cc1 (stereo unspecified) the results were TCR-CD3 inh 4.7, PRMT1 inh -0.3, ABHD4 inh -1.5, HTRA1 inh 4.4 and SIAE primary -1.7.
For Cc1ccc(C(=O)N/N=C/c2c(O)ccc3ccccc23)cn1 the results were TCR-CD3 inh 14.9, PRMT1 inh -4.4, ABHD4 inh 17.2, HTRA1 inh 62.1*, SIAE primary 21.3*, HTRA1 inh conf 49.5* and SIAE confirm 2.6.
COc1cc(OC)c(OC)cc1/C=N/Nc1nc2ccccc2[nH]1 was read as TCR-CD3 inh 1.1, PRMT1 inh -0.1, ABHD4 inh 21.4, HTRA1 inh 14.3 and SIAE primary 8.4.
O=C(COC(=O)/C=C/c1ccc(OC(F)F)cc1)Nc1ccc(N2CCOCC2)cc1 was read as TCR-CD3 inh -0.6, PRMT1 inh 0.3, ABHD4 inh -2.9, HTRA1 inh 0.1 and SIAE primary 5.9.
For COc1ccc(CC(=O)NCc2ccccc2F)cc1S(=O)(=O)N1CCOCC1 the results were TCR-CD3 inh 2.8, PRMT1 inh -1.1, ABHD4 inh 1.5, HTRA1 inh 1.7 and SIAE primary 1.9.
`CCc1nc2c(OCc3ccc(C(=O)N(C)C)cc3)cccn2c1N(C)C(=O)Nc1ccccc1OC` gave TCR-CD3 inh 4.1, PRMT1 inh 0.4, ABHD4 inh 7.7 and SIAE primary 6.4.
Cn1c(=O)c(NCCO)c2c3c(cccc31)C(=O)c1ccccc1-2 was read as TCR-CD3 inh 71.3*, PRMT1 inh 184.3*, ABHD4 inh 93.2*, HTRA1 inh 60.2*, SIAE primary 57.8*, HTRA1 inh conf 71.9*, BSA TAMRA ctr 116.6*, TCR-CD3 inh conf 79.5*, PRMT1 inh conf 184.2*, ABHD4 confirm 85.0* and SIAE confirm 117.2*.
CCCCc1c(-c2ccc(F)cc2)ncn1CCc1ccccc1OC was read as TCR-CD3 inh 5.1, PRMT1 inh -1.1, ABHD4 inh 1.3 and SIAE primary 1.7.
`CC1(C)CC(NC(=O)c2ccccc2)CC(C)(C)N1` gave TCR-CD3 inh 1.2, PRMT1 inh -10.0, ABHD4 inh -1.4, HTRA1 inh 4.5 and SIAE primary -0.3.
CSc1nsc(/C=C/Nc2ccc(O)cc2C)c1C#N was read as TCR-CD3 inh 26.9*, PRMT1 inh 53.2*, ABHD4 inh 59.3*, HTRA1 inh 74.2*, SIAE primary 43.0*, HTRA1 inh conf -9.8, BSA TAMRA ctr 7.8, TCR-CD3 inh conf 4.3, ABHD4 confirm 6.8 and SIAE confirm 20.8*.
`CC1(C)CC(Nc2ccc(Nc3ccccc3)cc2)CC(C)(C)N1` gave TCR-CD3 inh 4.8, PRMT1 inh 23.3*, ABHD4 inh 20.6, HTRA1 inh 41.9*, SIAE primary 19.8*, HTRA1 inh conf 54.5* and SIAE confirm 5.7.
`CCOC(=O)c1sc2ccc(S(=O)(=O)N3CCOCC3)cc2c1N` gave TCR-CD3 inh 1.1, PRMT1 inh 1.6, ABHD4 inh 5.6, HTRA1 inh -3.2 and SIAE primary 0.5.
`CCn1nc([N+](=O)[O-])c(C(C#N)c2nc3cc(C(F)(F)F)ccc3s2)c(Cl)c1=O` (stereo unspecified) gave TCR-CD3 inh 0.8, PRMT1 inh 28.2*, ABHD4 inh 85.1*, HTRA1 inh 79.4*, SIAE primary 22.7*, HTRA1 inh conf 76.3*, PRMT1 inh conf 31.2*, ABHD4 confirm 101.0* and SIAE confirm 18.2*.
For COc1cc2c(cc1O)CC[n+]1cc3c(OC)c(OC)ccc3cc1-2 the results were TCR-CD3 inh -7.5, PRMT1 inh 2.1, ABHD4 inh -1.5, HTRA1 inh 5.6 and SIAE primary 4.0.
`O=[N+]([O-])c1cc(Br)c(O)c(C=Nc2ccc(N3CCOCC3)cc2)c1` gave TCR-CD3 inh 48.6*, PRMT1 inh 9.1, ABHD4 inh 45.5*, HTRA1 inh 40.3*, SIAE primary 28.6*, HTRA1 inh conf 0.5, ABHD4 confirm 6.7 and SIAE confirm -1.9.

Screening data deposited in PubChem by The Scripps Research Institute Molecular Screening Center.
